Assay results from ChEMBL document CHEMBL4814044, “Design and synthesis, biological evaluation of bis-(1,2,3- and 1,2,4)-triazole derivatives as potential antimicrobial and antifungal agents” (2021).

Experiments:
Type in all cases: functional
[1] = tested on: Aspergillus niger; experiment: Antifungal activity against Aspergillus niger MTCC 404 assessed as zone of inhibition at 36 uM incubated for 2 days by cross streak plate method; conditions: MTCC 404, 48 h, time 2 day, read-out: IZ
How it was run: (§1)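 Fungal strain (A. niger MTCC 404 or S. cerevisiae MTCC 1344) was incubated with the compound for 2 days at 37 °C. Growth inhibition was then assessed by the cross streak plate method.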

[2] = tested on: Aspergillus niger; experiment: Antifungal activity against Aspergillus niger MTCC 404 assessed as zone of inhibition at 24 uM incubated for 2 days by cross streak plate method; conditions: MTCC 404, 48 h, time 2 day, read-out: IZ; how it was run: as §1
[3] = tested on: Saccharomyces cerevisiae; experiment: Antifungal activity against Saccharomyces cerevisiae MTCC 1344 assessed as zone of inhibition at 48 uM incubated for 2 days by cross streak plate method; conditions: MTCC 1344, 48 h, time 2 day, read-out: IZ
How it was run: (§2)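 S. cerevisiae MTCC 1344 cultures were incubated for 2 days at 37 °C and then tested by the cross streak plate method.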

[4] = tested on: Saccharomyces cerevisiae; experiment: Antifungal activity against Saccharomyces cerevisiae MTCC 1344 assessed as zone of inhibition at 36 uM incubated for 2 days by cross streak plate method; conditions: MTCC 1344, 48 h, time 2 day, read-out: IZ; how it was run: as §2
[5] = tested on: Aspergillus niger; experiment: Antifungal activity against Aspergillus niger MTCC 404 assessed as zone of inhibition at 48 uM incubated for 2 days by cross streak plate method; conditions: MTCC 404, 48 h, time 2 day, read-out: IZ; how it was run: as §1
[6] = tested on: Saccharomyces cerevisiae; experiment: Antifungal activity against Saccharomyces cerevisiae MTCC 1344 assessed as zone of inhibition at 24 uM incubated for 2 days by cross streak plate method; conditions: MTCC 1344, 48 h, time 2 day, read-out: IZ; how it was run: as §1

`Clc1ccc(COC(Cn2ccnc2)c2ccc(Cl)cc2Cl)c(Cl)c1` (stereo unspecified) [MICONAZOLE] was tested, and the zone of inhibition at 36 µM [1] was 10 mm, the zone of inhibition at 24 µM [2] was 8 mm and the zone of inhibition at 48 µM [3] was 12 mm. For the same compound, the zone of inhibition at 36 µM [4] was 9 mm, the zone of inhibition at 48 µM [5] was 12 mm and the zone of inhibition at 24 µM [6] was 8 mm.
